We go through 12 molecules from ChEMBL document CHEMBL1131510, “An endogenous sleep-inducing compound is a novel competitive inhibitor of fatty acid amide hydrolase” (Bioorg Med Chem Lett, 1998).

The target of series [1] is T1, Fatty-acid amide hydrolase 1 (Homo sapiens, UniProt O00519).
T1 sequence (O00519 whole entry): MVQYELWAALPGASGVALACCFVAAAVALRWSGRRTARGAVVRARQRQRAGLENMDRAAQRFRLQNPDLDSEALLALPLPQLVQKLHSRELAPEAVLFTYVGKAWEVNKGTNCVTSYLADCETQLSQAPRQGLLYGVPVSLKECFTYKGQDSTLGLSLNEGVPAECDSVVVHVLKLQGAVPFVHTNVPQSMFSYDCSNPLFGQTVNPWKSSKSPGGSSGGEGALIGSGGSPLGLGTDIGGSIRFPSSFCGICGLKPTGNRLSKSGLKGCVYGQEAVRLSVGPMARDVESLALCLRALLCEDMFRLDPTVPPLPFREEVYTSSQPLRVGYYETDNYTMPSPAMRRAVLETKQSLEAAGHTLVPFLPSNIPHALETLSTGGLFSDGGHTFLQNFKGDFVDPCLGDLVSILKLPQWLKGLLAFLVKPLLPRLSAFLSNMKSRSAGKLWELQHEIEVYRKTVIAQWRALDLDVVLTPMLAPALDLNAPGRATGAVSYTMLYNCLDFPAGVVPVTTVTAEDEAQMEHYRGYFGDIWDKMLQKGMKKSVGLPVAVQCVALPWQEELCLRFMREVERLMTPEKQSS
Nature of the series: Concentration required to inhibit fatty acid amide hydrolase (FAAH) at pH 7.0. The gist of the method:
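Performed at pH 7.0 with solubilized liver plasma membrane extract as the FAAH source. ¹⁴C-oleamide breakdown to oleic acid was measured by extraction, TLC separation and scintillation counting. Reaction progress was monitored from 10 min to 1 h, and only IC50 values were derived.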

Series [2] addresses T1, Fatty-acid amide hydrolase 1. Nature of the series: Inhibitory concentration against Fatty-acid amide hydrolase (FAAH) at pH 9.0. The gist of the method:
(§1)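 Hydrolysis of ¹⁴C-oleamide to oleic acid was followed over 30 s to 15 min. Product was extracted, separated by TLC and quantified by scintillation counting.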

Series [3] has the same target. Nature of the series: Compound was tested for inhibitory potency against Fatty-acid amide hydrolase (FAAH) at pH 9.0. A digest of the protocol: as §1
Series [4] shares this target. Nature of the series: Concentration required to inhibit Fatty-acid amide hydrolase (FAAH) at pH 7.0. A digest of the protocol: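 FAAH from solubilized liver plasma membrane extract, assayed at 20-22 °C at pH 7.0. Per the general assay footnote, the reaction buffer contained Tris, EDTA, glycerol and Triton X-100. Read-out was ¹⁴C-oleamide hydrolysis to oleic acid, followed by extraction, TLC separation and scintillation counting. Reaction time courses ran 10 min to 1 h. Only IC50 values are reported at this pH.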

Series [5] is described as follows: Acid dissociation constant value for the compound was determined. It counts as ADME.

The structures appear in SMILES notation.

Turning to `CCCCCCCC/C=C\CCCCCCCC(=O)CBr`, the figures for the IC50 in series [1] and in series [2] were 5300 nM and 1000 nM, respectively. The Ki in series [3] is 390 nM.
In turn, `CCCCCC[C@H](C)OC(=O)CC(=O)CBr` gave an IC50 in series [2] of 4000 nM. The molecule further returned a Ki in series [3] of 1100 nM.
On to `CCCCCCCOC(=O)CC(=O)CBr`, for which the IC50 in series [2] came to 1500 nM; in series [4] it was 2100 nM. Moreover, the affinity in series [3], expressed as Ki, was 550 nM.
Regarding `CCCCCC[C@@H](C)OC(=O)CC(O)CBr` (stereo partly drawn), the IC50 in series [2] was greater than 100000 nM.
As to `CCCCCCCC/C=C\CCCCCCCC(=O)C(F)(F)F`, the IC50 stood at 9900 nM in series [1] and 600 nM in series [2]. Also, the affinity in series [3] corresponds to a Ki of 250 nM.
In turn, `CCCCCC[C@@H](C)OC(=O)CC(=O)CC` had an IC50 in series [2] greater than 100000 nM.
With `CCCCCC[C@@H](C)OC(=O)CC(=O)CBr`, the values for the IC50 in series [2] and in series [4] were 2600 nM and 3100 nM, respectively. Further, the pKa in series [5] came out at 8.5. The molecule further showed a Ki in series [3] of 800 nM.
Turning to `CCCCCC[C@H](C)OC(=O)CC(C)=O`, the IC50 in series [2] is greater than 100000 nM. For the same molecule, the pKa in series [5] amounted to 10.5.
Turning to `CCCCCCCCC(=O)CC(C)=O`, in series [2], the IC50 is greater than 100000 nM. The same molecule gave a pKa in series [5] of 9.
Take `CCCCCC[C@@H](C)OC(=O)CC(=O)CCC`: in series [2], the half-maximal inhibitory concentration (IC50) was greater than 100000 nM.
On to `CCCCCC[C@@H](C)OC(=O)CC(=O)CCl`, for which the values for the IC50 in series [1] and in series [2] were 700 nM and 2900 nM, respectively. The molecule further showed a Ki in series [3] of 1100 nM.
Turning to `CCCCCCCC/C=C\CCCCOC(=O)CC(=O)CBr`, the concentration for half-maximal inhibition (IC50) is 2500 nM in series [1] and 600 nM in series [2]. Besides, the affinity in series [3] corresponds to a Ki of 190 nM.
